Measured values from the RNAGym collection of RNA variant scans (doi:10.1126/science.aae0568).
Fewer inactive variants are shown than the library holds.

B1: tRNA (parent)
chain: GUUCCGUUGGCGUAAUGGUAACGCGUCUCCCUCCUAAGGAGAAGACUGCGGGUUCGAGUCCCGUACGGAACG

Variants of: B1
Test: yeast fitness relative to wild type (ratio to wild type); higher = fitter; tRNA-Arg(CCU), competitive growth, 37 C, YPD
Procedure, shortened: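 The tRNA-Arg(CCU) gene variants were made by chemical synthesis with a 3% per-site mutation rate at 69 sites and inserted at the native genomic locus of Saccharomyces cerevisiae. After pooling, the strains were competed in YPD at 37°C for 24 hours in six parallel replicates. Gene amplicons from the start population and each end population were read by 100-nucleotide paired-end sequencing, and Darwinian fitness relative to wild type was taken from genotype frequency changes. Genotypes needed ≥ 100 starting reads, and estimates < 0.5 were set to 0.5.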

Row | Variant | yeast fitness
1 | C33G A36U C49A | ≤ 0.5
2 | C33G G39C A69C | ≤ 0.5
3 | C33U A45C C49U | 0.652
4 | C33U U35C C61U | 0.555
5 | C33G G39A C49G U54A | ≤ 0.5
6 | C33G A40U G48C C60G | ≤ 0.5
7 | C33U G52C G56C | ≤ 0.5
8 | C34A A36U G52A C60A | ≤ 0.5
9 | C34A G68A | 0.647
10 | C33U C34A A36G A42U | 0.73
11 | C33U C34A A36G A42U C49U | 0.571
12 | C33A G67C | 0.621
13 | C33A G67A | 0.586
14 | C34A G51C | ≤ 0.5
15 | C33U A37C | 0.556
16 | C33U A37U | 0.55
17 | C33U C46U | 0.708
18 | C33U C46A | 0.821
19 | C33G A40G | 0.615
20 | C33G A40C | 0.697
21 | C34A C49U G51C C61U | ≤ 0.5

Row | Variant | yeast fitness
22 | C33G C60U | ≤ 0.5
23 | C33A G56C | 0.634
24 | C33U G58C | 0.635
25 | C33U G39C A57U | 0.643
26 | C33G C34A A43G C61U A65C | ≤ 0.5
27 | C33G C61A C66U | 0.583
28 | C33U C49U A69U | 0.564
29 | C34A C49A U59G | 0.654
30 | C33U G39A A69C | ≤ 0.5
31 | C33U G39A A57G | ≤ 0.5
32 | C33U A43G | 0.672
33 | C33G C34U | 0.563
34 | C33G A42U | 0.73
35 | C33G A42C | 0.675
36 | C33G G52A A65C | ≤ 0.5
37 | C34A C49U | 0.826
38 | C33G G41A U47A C61U A69U | ≤ 0.5
39 | C33G A42G G52A C62A A69U A70U | ≤ 0.5
40 | C33U C60U | 0.629
41 | C33U C60G | 0.607
42 | C34A A42C A45U A65U | ≤ 0.5

Row | Variant | yeast fitness
43 | C34A G44A C46U G68A | 0.56
44 | C33G G38C | 0.548
45 | C34A A37U G52A | ≤ 0.5
46 | C33G C61U C62G C66U | ≤ 0.5
47 | C33U A40U C66U | ≤ 0.5
48 | C33G G38C C55A A65U | 0.665
49 | C34A U35C | 0.519
50 | C34A A43C | 0.645
51 | C34A A43U | 0.729
52 | C33G U35C G39A | ≤ 0.5
53 | C33G G38C C46G U53C A69C | ≤ 0.5
54 | C33G A40G A43G G44A | ≤ 0.5
55 | C33G A43G G58A G67A A69U | 0.573
56 | C34A A37G C61A | ≤ 0.5
57 | C33U G50A | 0.626
58 | C33U A43G U53C | ≤ 0.5
59 | C33G C46A | 0.71
60 | C34A A36C C46A | ≤ 0.5
61 | C33G G67U G68C A69U | ≤ 0.5
62 | C33U A36C A70G | ≤ 0.5
63 | C33U A69U | 0.788

Row | Variant | yeast fitness
64 | C33G G67A A69C | ≤ 0.5
65 | C33G G51A U53A G56A G67C | ≤ 0.5
66 | C33U A57U U59C | 0.601
67 | C33G A40G G58A C66G | ≤ 0.5
68 | C33G U59A C60G C61G | ≤ 0.5
69 | C33G G68A | 0.671
70 | C33G G68C | 0.558
71 | C33U U53A G58C | ≤ 0.5
72 | C34A | 0.71
73 | C34A G41A C46A | ≤ 0.5
74 | C33U G41C C55A A69C | ≤ 0.5
75 | C33G A42C G67A | ≤ 0.5
76 | C33G A37U A40C | ≤ 0.5
77 | C34A G63A | 0.621
78 | C33U A37U C61U | ≤ 0.5
79 | C34A C61G G68C | 0.538
80 | C33U A42G U59G | 0.504
81 | C33U A42G U59A | ≤ 0.5
82 | C33U G39A G63A | ≤ 0.5
83 | C33G U47C G52C C61U | ≤ 0.5
84 | C33U C34U G50A | 0.608
